# From ChEMBL document CHEMBL4823291, “Discovery of 5,6,7,8-tetrahydropyrido[3,4-d]pyrimidine derivatives as novel selective Axl inhibitors” (Bioorg Med Chem Lett, 2021)
# Legend:
# [1] = Cmax in CAnN.Cg-Foxnlnu/CrlCrlj mouse plasma at 50 mg/kg, po single dose measured up to 24 hrs by liquid chromatography tandem mass spectrometry; assay type: ADME, organism-based; design: route oral, dose 50 mg/kg, time <=24
# CYP2C8 = target: T1, CYP2C8 (Homo sapiens, UniProt P10632); test: Time dependent inhibition of CYP2C8 in human liver microsomes assessed as enzyme remaining activity using cocktail of probe CYP as substrate at 50 uM; assay type: ADME; conditions: probe cocktail of CYP probe substrates, read-out: Activity
# T1 sequence (P10632 whole entry): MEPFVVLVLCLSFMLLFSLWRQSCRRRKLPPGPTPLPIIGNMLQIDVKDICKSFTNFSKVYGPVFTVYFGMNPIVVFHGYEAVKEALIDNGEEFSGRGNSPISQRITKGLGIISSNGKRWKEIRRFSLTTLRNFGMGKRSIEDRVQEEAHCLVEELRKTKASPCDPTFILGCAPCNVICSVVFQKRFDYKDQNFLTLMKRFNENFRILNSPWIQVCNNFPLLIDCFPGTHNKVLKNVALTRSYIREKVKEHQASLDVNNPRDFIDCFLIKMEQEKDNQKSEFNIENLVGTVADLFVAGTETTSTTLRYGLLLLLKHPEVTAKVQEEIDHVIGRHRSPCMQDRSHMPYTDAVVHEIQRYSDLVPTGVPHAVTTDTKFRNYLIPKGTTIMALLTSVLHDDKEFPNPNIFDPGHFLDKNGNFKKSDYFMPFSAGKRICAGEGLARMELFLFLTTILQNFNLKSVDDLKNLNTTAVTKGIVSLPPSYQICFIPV
# In short: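 Time-dependent CYP inhibition in human liver microsomes, with test compound at 50 µM and a cocktail of probe CYP substrates.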
# [2] = target: T2, Tyrosine-protein kinase receptor UFO (Mus musculus, UniProt Q00993); test: Inhibition of Axl in mouse BaF3 cells; assay type: cell-based
# T2 sequence (Q00993 whole entry): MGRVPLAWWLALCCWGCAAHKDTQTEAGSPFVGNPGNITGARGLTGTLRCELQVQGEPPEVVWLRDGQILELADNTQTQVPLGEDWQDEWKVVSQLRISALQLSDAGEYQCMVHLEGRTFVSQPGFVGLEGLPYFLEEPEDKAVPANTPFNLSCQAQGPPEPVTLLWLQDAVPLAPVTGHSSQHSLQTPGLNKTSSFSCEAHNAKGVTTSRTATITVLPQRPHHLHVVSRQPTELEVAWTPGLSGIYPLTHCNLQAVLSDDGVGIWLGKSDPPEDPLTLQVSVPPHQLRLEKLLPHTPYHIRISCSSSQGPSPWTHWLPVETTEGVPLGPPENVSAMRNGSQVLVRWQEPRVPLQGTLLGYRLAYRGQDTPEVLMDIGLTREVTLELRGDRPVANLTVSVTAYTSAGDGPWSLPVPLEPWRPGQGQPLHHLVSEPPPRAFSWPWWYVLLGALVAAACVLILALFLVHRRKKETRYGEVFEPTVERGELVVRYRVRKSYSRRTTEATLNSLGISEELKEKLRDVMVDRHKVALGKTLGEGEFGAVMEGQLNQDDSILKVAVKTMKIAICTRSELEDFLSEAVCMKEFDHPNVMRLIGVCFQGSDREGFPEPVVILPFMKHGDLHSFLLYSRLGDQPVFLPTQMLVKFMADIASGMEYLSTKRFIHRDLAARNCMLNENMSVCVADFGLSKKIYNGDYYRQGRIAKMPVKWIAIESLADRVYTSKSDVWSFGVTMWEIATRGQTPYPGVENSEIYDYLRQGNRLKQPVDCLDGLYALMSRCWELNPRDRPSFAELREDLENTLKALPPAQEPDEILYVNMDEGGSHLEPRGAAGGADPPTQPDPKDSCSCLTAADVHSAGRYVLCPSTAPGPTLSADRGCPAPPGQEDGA
# [3] = target: T3, Tyrosine-protein kinase Mer (Homo sapiens, UniProt Q12866); test: Inhibition of Mer (unknown origin) by cell free assay
# T3 sequence (Q12866 whole entry): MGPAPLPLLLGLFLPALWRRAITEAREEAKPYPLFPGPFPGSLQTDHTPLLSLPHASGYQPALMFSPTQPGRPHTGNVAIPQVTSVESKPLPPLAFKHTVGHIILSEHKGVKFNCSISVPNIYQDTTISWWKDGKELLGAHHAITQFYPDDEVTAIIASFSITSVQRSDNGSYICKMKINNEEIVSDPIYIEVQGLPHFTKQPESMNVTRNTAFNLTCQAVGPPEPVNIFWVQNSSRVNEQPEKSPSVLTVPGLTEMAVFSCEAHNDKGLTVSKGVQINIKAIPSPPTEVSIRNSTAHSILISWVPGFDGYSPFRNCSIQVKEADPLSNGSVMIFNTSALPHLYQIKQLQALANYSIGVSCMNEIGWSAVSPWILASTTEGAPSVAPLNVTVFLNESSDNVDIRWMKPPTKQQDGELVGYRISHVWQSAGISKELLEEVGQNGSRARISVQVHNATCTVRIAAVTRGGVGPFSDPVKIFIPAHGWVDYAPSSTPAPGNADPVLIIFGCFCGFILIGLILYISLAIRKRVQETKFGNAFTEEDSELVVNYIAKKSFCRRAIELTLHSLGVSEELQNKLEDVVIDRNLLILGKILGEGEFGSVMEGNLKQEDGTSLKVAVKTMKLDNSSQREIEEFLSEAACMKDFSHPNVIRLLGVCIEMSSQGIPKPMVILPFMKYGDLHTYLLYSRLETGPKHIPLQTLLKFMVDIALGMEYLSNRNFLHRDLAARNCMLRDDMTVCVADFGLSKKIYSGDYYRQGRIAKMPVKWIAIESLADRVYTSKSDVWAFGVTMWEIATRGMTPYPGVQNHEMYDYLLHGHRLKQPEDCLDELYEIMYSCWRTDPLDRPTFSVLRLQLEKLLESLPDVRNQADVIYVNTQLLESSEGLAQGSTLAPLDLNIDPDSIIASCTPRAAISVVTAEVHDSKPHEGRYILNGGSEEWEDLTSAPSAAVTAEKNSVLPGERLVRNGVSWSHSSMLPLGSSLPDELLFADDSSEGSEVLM
# [4] = Tmax in CAnN.Cg-Foxnlnu/CrlCrlj mouse plasma at 25 mg/kg, po single dose measured up to 24 hrs by liquid chromatography tandem mass spectrometry; assay type: ADME, organism-based
structure (smiles),measurement,setting,value
Cc1ccc(-n2c(=O)c(C(=O)Nc3ccc(Oc4ncnc5c4CCN(CC4CCN(C)CC4)C5)c(F)c3)cn(C3CCCC3)c2=O)nc1,Cmax,[1],5290 ng/mL
same,activity at 50 µM,CYP2C8,84%
same,IC50,[2],28 nM
same,IC50,[3],190 nM
same,Tmax,[4],2 h
